# Source: ChEMBL document CHEMBL5724801, “EUbOPEN Chemogenomics Library - Multiplex” (2024)
# “And” between values parts separate entries of the source, which are not always exact repeats. Equal values may be shown once.
# Columns and labels:
# Fibroblast = assay: Multiplex assay against human fibroblast; format: toxicity, cell-based
# Method in brief: (§1)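 On a CQ1 microscope at 37°C and 5% CO2, live cells were imaged after compound addition. They had been stained at seeding with Hoechst33342, BioTracker Green Microtubule Cytoskeleton Dye, MitoTracker Red and Annexin V Alexa Fluor 680. CellPathfinder machine-learning gating assigned cells to Hoechst high-intensity objects or normal cells, normal cells to healthy, pyknosed or fragmented nuclei, and pyknosed cells to mitotic or apoptotic. Tubulin, mitochondrial-mass and membrane-permeability phenotypes are per cents of healthy-nucleus cells.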
# HEK-293T = assay: Multiplex assay against HEK293T; format: toxicity, cell-based; settings: human; method in brief: as §1
# [1] = 24 h, 10 µM, compound concentration 10 uM
# [2] = 48 h, 1 µM, compound concentration 1 uM
# [3] = 48 h, 10 µM, compound concentration 10 uM
# [4] = 12 h, 1 µM, compound concentration 1 uM
# [5] = 12 h, 10 µM, compound concentration 10 uM
# [6] = 24 h, 1 µM, compound concentration 1 uM
compound,measurement,setting,value
COc1cc(C(=O)N(CCCc2ccccc2)Cc2ccc(CC(=O)O)cc2)cc(OC)c1C,Population Apoptotic (%),Fibroblast; [1],55% and 40%
same,Population Fragmented Nuclei (%),Fibroblast; [1],12% and 25%
same,Population Healthy Nuclei (%),Fibroblast; [1],76% and 61%
same,Population Hoechst High Intensity Objects (%),Fibroblast; [1],1% and 4%
same,Population Membrane Permeable-Phenotype (%),Fibroblast; [1],1% and 5%
same,Population Mitochondria Different-Phenotype (%),Fibroblast; [1],6% and 0%
same,Population Mitotic Cells (%),Fibroblast; [1],45% and 59%
same,Population Normal (%),Fibroblast; [1],98% and 96%
same,Population Pyknosed Nuclei (%),Fibroblast; [1],10% and 13%
same,Population Tubulin-Different-Phenotype (%),Fibroblast; [1],25% and 41%
same,Total Cell Count,Fibroblast; [1],192 and 175
same,Population Apoptotic (%),Fibroblast; [2],90% and 52%
same,Population Fragmented Nuclei (%),Fibroblast; [2],21% and 50%
same,Population Healthy Nuclei (%),Fibroblast; [2],72% and 41%
same,Population Hoechst High Intensity Objects (%),Fibroblast; [2],1% and 2%
same,Population Membrane Permeable-Phenotype (%),Fibroblast; [2],0% and 3%
same,Population Mitochondria Different-Phenotype (%),Fibroblast; [2],0% and 9%
same,Population Normal (%),Fibroblast; [2],98% and 97%
same,Population Pyknosed Nuclei (%),Fibroblast; [2],6% and 8%
same,Population Tubulin-Different-Phenotype (%),Fibroblast; [2],17% and 40%
same,Total Cell Count,Fibroblast; [2],168 and 211
same,Population Apoptotic (%),Fibroblast; [3],77% and 58%
same,Population Fragmented Nuclei (%),Fibroblast; [3],25% and 38%
same,Population Healthy Nuclei (%),Fibroblast; [3],65% and 54%
same,Population Hoechst High Intensity Objects (%),Fibroblast; [3],2% and 5%
same,Population Membrane Permeable-Phenotype (%),Fibroblast; [3],1% and 5%
same,Population Mitochondria Different-Phenotype (%),Fibroblast; [3],5% and 3%
same,Population Mitotic Cells (%),Fibroblast; [3],22% and 41%
same,Population Normal (%),Fibroblast; [3],97% and 94%
same,Population Pyknosed Nuclei (%),Fibroblast; [3],9% and 6%
same,Population Tubulin-Different-Phenotype (%),Fibroblast; [3],32% and 46%
same,Total Cell Count,Fibroblast; [3],195 and 187
same,Population Apoptotic (%),HEK-293T; [4],45% and 44%
same,Population Fragmented Nuclei (%),HEK-293T; [4],7% and 6%
same,Population Healthy Nuclei (%),HEK-293T; [4],82% and 84%
same,Population Hoechst High Intensity Objects (%),HEK-293T; [4],5% and 4%
same,Population Membrane Permeable-Phenotype (%),HEK-293T; [4],0%
same,Population Mitochondria Different-Phenotype (%),HEK-293T; [4],47% and 50%
same,Population Mitotic Cells (%),HEK-293T; [4],55%
same,Population Normal (%),HEK-293T; [4],94% and 95%
same,Population Pyknosed Nuclei (%),HEK-293T; [4],10% and 9%
same,Population Tubulin-Different-Phenotype (%),HEK-293T; [4],31% and 19%
same,Total Cell Count,HEK-293T; [4],395 and 410
same,Population Apoptotic (%),HEK-293T; [5],30% and 47%
same,Population Fragmented Nuclei (%),HEK-293T; [5],6% and 4%
same,Population Healthy Nuclei (%),HEK-293T; [5],77% and 82%
same,Population Hoechst High Intensity Objects (%),HEK-293T; [5],8% and 6%
same,Population Membrane Permeable-Phenotype (%),HEK-293T; [5],1% and 0%
same,Population Mitochondria Different-Phenotype (%),HEK-293T; [5],46% and 67%
same,Population Mitotic Cells (%),HEK-293T; [5],70% and 52%
same,Population Normal (%),HEK-293T; [5],91% and 93%
same,Population Pyknosed Nuclei (%),HEK-293T; [5],15% and 13%
same,Population Tubulin-Different-Phenotype (%),HEK-293T; [5],52% and 44%
same,Total Cell Count,HEK-293T; [5],431 and 438
same,Population Apoptotic (%),HEK-293T; [6],32% and 48%
same,Population Fragmented Nuclei (%),HEK-293T; [6],7%
same,Population Healthy Nuclei (%),HEK-293T; [6],78% and 82%
same,Population Hoechst High Intensity Objects (%),HEK-293T; [6],5% and 3%
same,Population Membrane Permeable-Phenotype (%),HEK-293T; [6],0%
same,Population Mitochondria Different-Phenotype (%),HEK-293T; [6],27% and 26%
same,Population Mitotic Cells (%),HEK-293T; [6],67% and 51%
same,Population Normal (%),HEK-293T; [6],94% and 96%
same,Population Pyknosed Nuclei (%),HEK-293T; [6],14% and 9%
same,Population Tubulin-Different-Phenotype (%),HEK-293T; [6],15% and 10%
same,Total Cell Count,HEK-293T; [6],483 and 507
same,Population Apoptotic (%),HEK-293T; [1],34% and 42%
same,Population Fragmented Nuclei (%),HEK-293T; [1],7%
same,Population Healthy Nuclei (%),HEK-293T; [1],80% and 79%
same,Population Hoechst High Intensity Objects (%),HEK-293T; [1],7% and 6%
same,Population Membrane Permeable-Phenotype (%),HEK-293T; [1],0%
same,Population Mitochondria Different-Phenotype (%),HEK-293T; [1],39% and 50%
same,Population Mitotic Cells (%),HEK-293T; [1],65% and 57%
same,Population Normal (%),HEK-293T; [1],92% and 93%
same,Population Pyknosed Nuclei (%),HEK-293T; [1],12%
same,Population Tubulin-Different-Phenotype (%),HEK-293T; [1],43% and 38%
same,Total Cell Count,HEK-293T; [1],549 and 526
same,Population Apoptotic (%),HEK-293T; [2],30% and 26%
same,Population Fragmented Nuclei (%),HEK-293T; [2],12% and 9%
same,Population Healthy Nuclei (%),HEK-293T; [2],77% and 83%
same,Population Hoechst High Intensity Objects (%),HEK-293T; [2],1% and 3%
same,Population Membrane Permeable-Phenotype (%),HEK-293T; [2],1%
same,Population Mitochondria Different-Phenotype (%),HEK-293T; [2],16% and 17%
same,Population Mitotic Cells (%),HEK-293T; [2],69% and 73%
same,Population Normal (%),HEK-293T; [2],98% and 96%
same,Population Pyknosed Nuclei (%),HEK-293T; [2],9% and 7%
same,Population Tubulin-Different-Phenotype (%),HEK-293T; [2],11% and 9%
same,Total Cell Count,HEK-293T; [2],812 and 753
same,Population Apoptotic (%),HEK-293T; [3],32% and 33%
same,Population Fragmented Nuclei (%),HEK-293T; [3],12% and 15%
same,Population Healthy Nuclei (%),HEK-293T; [3],76% and 75%
same,Population Hoechst High Intensity Objects (%),HEK-293T; [3],4% and 8%
same,Population Membrane Permeable-Phenotype (%),HEK-293T; [3],1%
same,Population Mitochondria Different-Phenotype (%),HEK-293T; [3],29% and 37%
same,Population Mitotic Cells (%),HEK-293T; [3],67% and 66%
same,Population Normal (%),HEK-293T; [3],95% and 91%
same,Population Pyknosed Nuclei (%),HEK-293T; [3],11% and 9%
same,Population Tubulin-Different-Phenotype (%),HEK-293T; [3],29% and 34%
same,Total Cell Count,HEK-293T; [3],729 and 632
